Structures are written as SMILES. Converted amounts (≈) assume the structure as drawn.

This note sets out measurements from ChEMBL document CHEMBL1140053, “Discovery of antimycobacterial spiro-piperidin-4-ones: an atom economic, stereoselective synthesis, and biological intervention” (J Med Chem, 2008).

For the assay, the system named is Mycobacterium tuberculosis. Description: Antimycobacterial activity against multidrug-resistant Mycobacterium tuberculosis by agar dilution method. It is filed as functional. An outline of the steps:
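Clinical MDR isolate resistant to isoniazid, rifampicin, ethambutol and ofloxacin. Agar dilution in Middlebrook 7H11 agar with OADC, pH 7.40, NCCLS-like method, run in duplicate. MIC is the lowest concentration giving complete inhibition of growth.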
Molecule `CN1C/C(=C\c2ccccc2)C(=O)[C@]2(C1)[C@@H](c1ccccc1)[C@H](c1ccccc1)N[C@@]21C(=O)Nc2ccccc21` (racemic) returned an MIC of 1.49 µg/mL (≈ 2.83 µM). Next, `CN1C/C(=C\c2ccccc2Cl)C(=O)[C@]2(C1)[C@@H](c1ccccc1Cl)[C@H](c1ccccc1)N[C@@]21C(=O)Nc2ccccc21` (racemic): 5.27 µg/mL (≈ 8.86 µM); `CN1C/C(=C\c2cccs2)C(=O)[C@]2(C1)[C@@H](c1cccs1)CN(C)[C@@]21C(=O)Nc2ccccc21` (racemic): 3.28 µg/mL (≈ 6.9 µM); `CN1C/C(=C\c2ccccc2Cl)C(=O)[C@]2(C1)[C@@H](c1ccccc1Cl)[C@@H]1CCCN1[C@@]21C(=O)Nc2ccccc21` (racemic): 0.71 µg/mL (≈ 1.27 µM). Next, `Cc1ccccc1/C=C1\CN(C)C[C@@]2(C1=O)[C@@H](c1ccccc1C)CN(C)[C@@]21C(=O)Nc2ccccc21` (racemic): 0.39 µg/mL (≈ 0.793 µM); `CN1C/C(=C\c2cccc(F)c2)C(=O)[C@]2(C1)[C@@H](c1cccc(F)c1)CN(C)[C@@]21C(=O)Nc2ccccc21` (racemic): 1.56 µg/mL (≈ 3.12 µM); `CN1C/C(=C\c2ccco2)C(=O)[C@]2(C1)[C@@H](c1ccco1)CN(C)[C@@]21C(=O)Nc2ccccc21` (racemic): 3.52 µg/mL (≈ 7.94 µM). Next, `COc1ccccc1/C=C1\CN(C)C[C@@]2(C1=O)[C@@H](c1ccccc1OC)[C@@H]1CCCN1[C@@]21C(=O)Nc2ccccc21` (racemic): 0.71 µg/mL (≈ 1.29 µM). In turn, `Cc1ccccc1/C=C1\CN(C)C[C@@]2(C1=O)[C@@H](c1ccccc1C)[C@H](c1ccccc1)N[C@@]21C(=O)Nc2ccccc21` (racemic) yielded a minimal inhibitory concentration (MIC) of 2.82 µg/mL (≈ 5.09 µM). The value for `CN1C/C(=C\c2ccc(Cl)cc2Cl)C(=O)[C@]2(C1)[C@@H](c1ccc(Cl)cc1Cl)[C@H](c1ccccc1)N[C@@]21C(=O)Nc2ccccc21` (racemic) was 2.35 µg/mL (≈ 3.54 µM); that for `COc1ccc(/C=C2\CN(C)C[C@@]3(C2=O)[C@@H](c2ccc(OC)cc2)[C@H](c2ccccc2)N[C@@]32C(=O)Nc3ccccc32)cc1` (racemic) was 0.67 µg/mL (≈ 1.14 µM); that for `CN1C/C(=C\c2ccc(F)cc2)C(=O)[C@]2(C1)[C@@H](c1ccc(F)cc1)[C@H](c1ccccc1)N[C@@]21C(=O)Nc2ccccc21` (racemic) was 0.16 µg/mL (≈ 0.285 µM). In turn, `CN1C/C(=C\c2ccc(Cl)cc2Cl)C(=O)[C@]2(C1)[C@@H](c1ccc(Cl)cc1Cl)CN(C)[C@@]21C(=O)Nc2ccccc21` (racemic) displayed an MIC of 2.59 µg/mL (≈ 4.31 µM). Next, `CN1C/C(=C\c2cccs2)C(=O)[C@]2(C1)[C@@H](c1cccs1)[C@@H]1CCCN1[C@@]21C(=O)Nc2ccccc21` (racemic): 0.38 µg/mL (≈ 0.757 µM); `CN1C/C(=C\c2ccccc2Cl)C(=O)[C@]2(C1)[C@@H](c1ccccc1Cl)CN(C)[C@@]21C(=O)Nc2ccccc21` (racemic): 0.08 µg/mL (≈ 0.15 µM). The value for `COc1ccccc1/C=C1\CN(C)C[C@@]2(C1=O)[C@@H](c1ccccc1OC)[C@H](c1ccccc1)N[C@@]21C(=O)Nc2ccccc21` (racemic) was 2.67 µg/mL (≈ 4.56 µM).

Turning to `CN1C/C(=C\c2cccc3ccccc23)C(=O)[C@]2(C1)[C@@H](c1cccc3ccccc13)[C@@H]1CCCN1[C@@]21C(=O)Nc2ccccc21` (racemic), it took 5.31 µg/mL (≈ 9 µM) to inhibit growth (MIC).

On to `COc1ccccc1/C=C1\CN(C)C[C@@]2(C1=O)[C@@H](c1ccccc1OC)CN(C)[C@@]21C(=O)Nc2ccccc21` (racemic), for which the minimal inhibitory concentration (MIC) was determined as 1.49 µg/mL (≈ 2.85 µM). Consider `Cc1ccc(/C=C2\CN(C)C[C@@]3(C2=O)[C@@H](c2ccc(C)cc2)[C@H](c2ccccc2)N[C@@]32C(=O)Nc3ccccc32)cc1` (racemic), for which the minimal inhibitory concentration (MIC) was determined as 1.41 µg/mL (≈ 2.55 µM). For `COc1ccc(/C=C2\CN(C)C[C@@]3(C2=O)[C@@H](c2ccc(OC)cc2)CN(C)[C@@]32C(=O)Nc3ccccc32)cc1` (racemic), the minimum inhibitory concentration (MIC) turned out to be 0.36 µg/mL (≈ 0.688 µM). The value for `NNC(=O)c1ccncc1` [ISONIAZID] was 45.6 µg/mL (≈ 332 µM); that for `CN1C/C(=C\c2ccc(F)cc2)C(=O)[C@]2(C1)[C@@H](c1ccc(F)cc1)[C@@H]1CCCN1[C@@]21C(=O)Nc2ccccc21` (racemic) was 2.97 µg/mL (≈ 5.65 µM).

A word on the MIC: it is the smallest concentration in the dilution series that meets the test's criterion for growth inhibition.
